Assay results published in article PMC8154016 (ACS Omega, 2021).

What was measured:
[1] = test system: MCF-7 (breast) cancer cell line; test: MTT assay, cell viability, MCF-7; type: cell-based; details: Homo sapiens, MCF7, 48 h, read-out: Cell viability (%) MCF-7 (breast), 100 μg/μL concentration of compound, 48 h, MTT, mean ± SD in triplicate
Method in brief: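 Human MCF-7 breast cancer cells grown in DMEM with 10% FBS and 1% penicillin–streptomycin at 37 °C, 5% CO2, humidified. Test compound in DMSO (under 1% final) added at various dilutions for 48 h. MTT (5 mg/mL stock) then added for 240 min at 37 °C. Formazan dissolved in DMSO and absorbance read at 490 nm. Percent viability calculated; triplicate, mean ± SD.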

[2] = test system: A549 (lung) cancer cell line; test: MTT assay, cell viability and IC50, A549; type: cell-based; details: Homo sapiens; for viability: A549, 48 h, read-out: Cell viability (%) A549 (lung), 100 μg/μL concentration of compound, 48 h, MTT, mean ± SD in triplicate
Method in brief: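 A549 human lung cancer cells were grown in DMEM with 10% FBS and 1% penicillin–streptomycin at 37 °C in humidified 5% CO2. Cells were seeded in 96-well plates and exposed for 48 h to serial dilutions of the test compound in DMSO (<1% final). MTT (5 mg/mL solution as added) was applied for 240 min at 37 °C. Formazan was dissolved in DMSO and A490 read for % viability. Triplicate; mean ± SD.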

IC50 ([2]; A549, read-out: IC50 (μM) A549 (lung)) | Structure (SMILES) | viability [1] | viability [2]
 | Cn1c(=O)c2c(ncn2Cc2nnc(SCC(=O)Nc3ccc(Cl)c(Cl)c3)n2-c2ccccc2)n(C)c1=O [Compound 11d, N-(3,4-Dichlorophenyl)-2-(5-((1,3-dimethyl-2,6-dioxo-2,3-dihydro-1H-purin-7(6H)-yl)methyl)-4-phenyl-4H-1,2,4-triazol-3-ylthio)acetamide] | 38.1 ± 4.04% | 46.2 ± 1.42%
 | Cn1c(=O)c2c(ncn2Cc2nnc(SCC(=O)Nc3ccccc3F)n2-c2ccccc2)n(C)c1=O [Compound 11j, 2-(5-((1,3-Dimethyl-2,6-dioxo-2,3-dihydro-1H-purin-7(6H)-yl)methyl)-4-phenyl-4H-1,2,4-triazol-3-ylthio)-N-(2-fluorophenyl)acetamide] | 63.7 ± 3.54% | 67.5 ± 4.27%
 | Cc1ccc(NC(=O)CSc2nnc(Cn3cnc4c3c(=O)n(C)c(=O)n4C)n2-c2ccccc2)c(C)c1 [Compound 11c, 2-(5-((1,3-Dimethyl-2,6-dioxo-2,3-dihydro-1H-purin-7(6H)-yl)methyl)-4-phenyl-4H-1,2,4-triazol-3-ylthio)-N-(2,4-dimethylphenyl)acetamide] | 38.7 ± 2.07% | 26.1 ± 1.86%
 | Cn1c(=O)c2c(ncn2CC(=O)O)n(C)c1=O [Acefylline, Theophylline-7-acetic acid, reference compound] | 86.3 ± 11.8% | 
 | Cc1ccc(NC(=O)CSc2nnc(Cn3cnc4c3c(=O)n(C)c(=O)n4C)n2-c2ccccc2)cc1C [Compound 11h, 2-(5-((1,3-Dimethyl-2,6-dioxo-2,3-dihydro-1H-purin-7(6H)-yl)methyl)-4-phenyl-4H-1,2,4-triazol-3-ylthio)-N-(3,4-dimethylphenyl)acetamide] | 33.2 ± 2.77% | 55.4 ± 4.6%
 | Cn1c(=O)c2c(ncn2Cc2nnc(SCC(=O)Nc3ccc(F)cc3)n2-c2ccccc2)n(C)c1=O [Compound 11e, 2-(5-((1,3-Dimethyl-2,6-dioxo-2,3-dihydro-1H-purin-7(6H)-yl)methyl)-4-phenyl-4H-1,2,4-triazol-3-ylthio)-N-(4-fluorophenyl)acetamide] | 54.8 ± 4.88% | 52.1 ± 3.66%
 | Cn1c(=O)c2c(ncn2Cc2nnc(SCC(=O)Nc3ccccc3Cl)n2-c2ccccc2)n(C)c1=O [Compound 11f, N-(2-Chlorophenyl)-2-(5-((1,3-dimethyl-2,6-dioxo-2,3-dihydro-1H-purin-7(6H)-yl)methyl)-4-phenyl-4H-1,2,4-triazol-3-ylthio)acetamide] | 72.8 ± 6.35% | 55.4 ± 4.11%
 | Cn1c(=O)c2c(ncn2Cc2nnc(SCC(=O)Nc3ccc(Cl)cc3Cl)n2-c2ccccc2)n(C)c1=O [Compound 11b, N-(2,4-Dichlorophenyl)-2-(5-((1,3-dimethyl-2,6-dioxo-2,3-dihydro-1H-purin-7(6H)-yl)methyl)-4-phenyl-4H-1,2,4-triazol-3-ylthio)acetamide] | 69.4 ± 7.05% | 52.6 ± 5.07%
 | Cn1c(=O)c2c(ncn2Cc2nnc(SCC(=O)Nc3ccccc3)n2-c2ccccc2)n(C)c1=O [Compound 11a, 2-(5-((1,3-Dimethyl-2,6-dioxo-2,3-dihydro-1H-purin-7(6H)-yl)methyl)-4-phenyl-4H-1,2,4-triazol-3-ylthio)-N-phenylacetamide] | 34.7 ± 2.49% | 59.6 ± 1.36%
1.25 ± 1.6 µM | Cc1ccc(NC(=O)CSc2nnc(Cn3cnc4c3c(=O)n(C)c(=O)n4C)n2-c2ccccc2)cc1 [Compound 11g, 2-(5-((1,3-Dimethyl-2,6-dioxo-2,3-dihydro-1H-purin-7(6H)-yl)methyl)-4-phenyl-4H-1,2,4-triazol-3-ylthio)-N-p-tolylacetamide] | 31.8 ± 3.16% | 21.7 ± 1.6%
